# Where two headings read alike, the source gives them in different places.
# Legend:
# HDAC8 [1] = test: Inhibition of HDAC8 activity by magnesium; type: biochemical, human; settings: 2 mM magnesium, continuous assay conditions; Figure S2
# Co(II)-HDAC8 [2] = target: T1, Co(II)-HDAC8 (Homo sapiens, UniProt Q9BY41); test: Fluorescamine assay, HDAC8-catalyzed deacetylation; type: biochemical; settings: 200 μM peptide, 0.5 μM HDAC8, 30°C
# T1 sequence (Q9BY41 1-377): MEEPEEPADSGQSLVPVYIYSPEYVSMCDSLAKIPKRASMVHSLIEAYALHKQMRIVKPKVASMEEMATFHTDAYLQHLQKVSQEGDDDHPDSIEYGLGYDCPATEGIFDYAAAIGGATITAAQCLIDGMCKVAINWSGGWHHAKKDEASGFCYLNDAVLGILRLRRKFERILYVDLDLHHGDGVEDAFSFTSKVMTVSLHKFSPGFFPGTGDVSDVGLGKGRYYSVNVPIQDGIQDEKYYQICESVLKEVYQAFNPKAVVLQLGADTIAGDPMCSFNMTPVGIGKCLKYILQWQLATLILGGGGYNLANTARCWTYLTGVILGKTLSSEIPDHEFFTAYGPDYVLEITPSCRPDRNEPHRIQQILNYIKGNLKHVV
# Procedure, shortened: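 Started with 0.5 μM HDAC8 and quenched with 1 μM TSA at 0, 30, 60 and 90 min. Enzyme removed by 10K filtration. Flow-through mixed with 1 M boric acid pH 9 and fluorescamine, 10 min at RT. Fluorescence read at ex 340/em 460 nm against an N-α-acetyl lysine methyl ester standard curve (0–5 μM).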
# Co(II)-HDAC8 [3] = target: T1, Co(II)-HDAC8; type: biochemical; settings: for substrate inhibition at higher peptide concentrations: peptide 0 – 1600 μM; for effect of pre-incubation of the peptide with Chelex 100 on observed activity: ~6 % (v/v) Chelex 100, room temperature, three hours
# Co(II)-HDAC8 [4] = target: T1, Co(II)-HDAC8; test: Optimized continuous coupled acetate assay, HDAC8-catalyzed deacetylation; type: biochemical; settings: Figure 5 legend, 100 μM peptide
# Procedure, shortened: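 Continuous coupled format in EDTA-stripped plates. Mixed 2:1 with Ac-KGGAKac-NH₂ (100 μM final). Started with Co(II)-HDAC8 (0.5–1 μM final). Rate taken from time-dependent NADH fluorescence (ex 340/em 460 nm).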
# HDAC3/NCOR1 = HDAC3/NCOR1 (Homo sapiens, UniProt O15379+O75376); test: Optimized stopped coupled acetate assay, HDAC3/NCOR1-catalyzed deacetylation; type: biochemical; settings: 100 μM peptide, 0.5 μM HDAC3/NCOR1
# Procedure, shortened: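 Started with 0.5 μM HDAC3/NCOR1 and quenched with 0.37% HCl at 0, 30, 60 and 90 min. Flash frozen at −80°C, then neutralised with 0.6% NaHCO₃. Pre-equilibrated ACS/citrate synthase/MDH coupler mix (ATP, NAD⁺, CoA, malate) added, 40 min at RT. NADH fluorescence read at ex 340/em 460 nm.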
# HDAC8 [5] = settings: HDAC8-catalyzed deacetylation; ref [25]; cited from earlier work
# [6] = Michaelis-Menten fit, stopped coupled assay, 30°C, pH 8
# HDAC3/NCOR1, sequence (O15379 whole entry): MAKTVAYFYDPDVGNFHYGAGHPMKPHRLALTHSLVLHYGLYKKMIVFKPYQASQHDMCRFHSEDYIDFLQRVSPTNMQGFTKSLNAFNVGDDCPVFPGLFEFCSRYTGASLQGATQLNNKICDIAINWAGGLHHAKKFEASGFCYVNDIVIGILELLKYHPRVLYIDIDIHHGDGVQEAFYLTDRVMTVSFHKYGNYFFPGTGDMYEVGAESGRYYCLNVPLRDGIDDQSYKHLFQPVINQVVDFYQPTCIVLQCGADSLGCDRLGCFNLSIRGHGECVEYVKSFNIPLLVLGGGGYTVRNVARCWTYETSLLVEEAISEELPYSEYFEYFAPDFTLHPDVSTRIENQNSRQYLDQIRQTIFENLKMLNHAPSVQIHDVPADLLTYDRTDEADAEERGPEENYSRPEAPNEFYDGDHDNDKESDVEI
# HDAC3/NCOR1, sequence (O75376 395-489 partner limits assumed): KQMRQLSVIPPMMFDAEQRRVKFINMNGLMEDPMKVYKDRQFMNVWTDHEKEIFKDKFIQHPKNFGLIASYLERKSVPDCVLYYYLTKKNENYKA
substance,measurement,setting,value
magnesium,inhibition of HDAC8 activity,HDAC8 [1],~ 2 fold
Ac-KGGAKac-COO^−,deacetylation rate,Co(II)-HDAC8 [2],0.0027 ± 0.0008 µM/s
same,lowering of kcat/KM relative to methylcoumarin peptide,Co(II)-HDAC8 [3]; C-terminal carboxylate vs methylcoumarin,50 fold
same,Km,Co(II)-HDAC8 [3]; [6],730 µM
same,kcat,Co(II)-HDAC8 [3]; [6],0.041 s⁻¹
same,kcat/KM,Co(II)-HDAC8 [3]; [6],56 M⁻¹ s⁻¹
same,deacetylation rate,"Co(II)-HDAC8 [3]; coupled acetate assay, 200 μM peptide, 0.5 μM HDAC8",0.0021 ± 0.0003 µM/s
Ac-KGGAKac-NH2,initial rate for deacetylation,Co(II)-HDAC8 [4]; 0.5 μM Co(II)-HDAC8,0.011 ± 0.00041 µM/s
same,initial rate for deacetylation,Co(II)-HDAC8 [4]; 1 μM Co(II)-HDAC8,0.022 ± 0.00043 µM/s
same,initial rate of deacetylation,HDAC3/NCOR1,0.015 ± 0.0016 µM/s
same,ΔΔG‡ (kcat/KM),Co(II)-HDAC8 [3]; Ac-KGGAKac-NH2 compared to Ac-KGGAKac-COO^−,1.6 kal/mol
same,initial rate for deacetylation,"Co(II)-HDAC8 [3]; Figure 5 legend, side-by-side stopped assay, 0.5 μM Co(II)-HDAC8, 100 μM peptide",0.018 ± 0.0021 µM/s
same,kcat/KM enhancement relative to Ac-KGGAKac-COO^− peptide,Co(II)-HDAC8 [3]; amide vs carboxylate,9 fold
same,substrate inhibition at higher peptide concentrations,Co(II)-HDAC8 [3]; stopped coupled assay,modest to substantial inhibition was observed at higher peptide concentrations
same,effect of pre-incubation of the peptide with Chelex 100 on observed activity,Co(II)-HDAC8 [3],no effect
Ac-KGGAKacW-NH2,increase of net transition state stabilization,Co(II)-HDAC8 [3]; addition of tryptophan or methylcoumarin moiety to the peptide,0.1 to 0.5 kcal/mol
same,substrate inhibition at higher peptide concentrations,Co(II)-HDAC8 [3]; stopped coupled assay,modest to substantial inhibition was observed at higher peptide concentrations
same,effect of pre-incubation of the peptide with Chelex 100 on observed activity,Co(II)-HDAC8 [3],no effect
Ac-KGGAKac-methylcoumarin [reference compound],ΔΔG‡ (kcat/KM),Co(II)-HDAC8 [3]; Ac-KGGAKac-methylcoumarin compared to the C-terminal carboxylate peptide,2.3 kcal/mol
same,kcat/KM,HDAC8 [5],2800 M⁻¹ s⁻¹

# — article PMC4470474 (Analytical biochemistry, 2014)
